Screens from PubChem BioAssay.
Rows were chosen to be rich in hits. Some 2.9% of all compounds tested hit in one or more screens of this group.
SENP8 block-1: SENP8 protease inhibition; inhibition, % at 10 µM; purified SENP8, Z-RLRGG-aminoluciferin cleavage, luminescence; Q96LD8; 1.2% of 330,000 active; in the data active means inhibition above about 50%
Target sequence (Q96LD8 whole entry, looked up): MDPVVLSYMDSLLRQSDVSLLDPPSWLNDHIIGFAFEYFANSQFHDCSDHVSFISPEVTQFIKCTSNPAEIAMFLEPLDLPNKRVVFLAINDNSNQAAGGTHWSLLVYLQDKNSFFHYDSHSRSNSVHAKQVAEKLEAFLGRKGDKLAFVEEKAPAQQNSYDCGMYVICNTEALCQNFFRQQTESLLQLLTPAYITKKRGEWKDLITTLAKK
SENP8 block-2: blocks human SENP8 cleavage of Nedd8 substrate. 0.64% of 360,000 active. recombinant SENP8, Nedd8 substrate fluorescence. AID 602440. inhibition, % at 20 µM. Q96LD8; in the data active means inhibition mostly above about 40%, no sharp cut-off; inactive means mostly below about 27%
SENP1 inh: inhibitors of human SENP1 SUMO protease catalytic domain. Q9P0U3. recombinant SENP1 catalytic domain, CyPet-SUMO1-YPet FRET cleavage. inhibition, % at 10 µM. 0.21% of 360,000 active;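 active means inhibition at least 30% at 10 µM, raw YFP signal under a set limit, fluorescence ratio 0.5 to 1.5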
Target sequence (Q9P0U3 419-644 limits assumed): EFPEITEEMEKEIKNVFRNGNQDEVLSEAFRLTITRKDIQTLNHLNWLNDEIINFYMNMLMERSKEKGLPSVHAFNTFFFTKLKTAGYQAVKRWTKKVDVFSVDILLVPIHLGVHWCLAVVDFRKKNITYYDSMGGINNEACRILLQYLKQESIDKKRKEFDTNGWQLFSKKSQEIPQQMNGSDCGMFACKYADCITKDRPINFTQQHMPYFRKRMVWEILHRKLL
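System: Recombinant human SENP1 catalytic domain, His6-tagged | Incubation: Enzyme reaction for 50 min at room temperature, dark | Medium: Tris pH 8 with BME, BSA, NP40 and catalase | Also added: 25 nM SUMO1 FRET substrate | Compound: 10 µM single point, 0.5% DMSO | Measured by: FRET fluorescence in CFP and YFP emission channels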
HSP90 refold inh: HSP90 refolding inhibition in rabbit reticulocyte lysate | 0.91% of 290,000 active | luciferase refolding luminescence, 3 h | inhibition, % at 5.6 µM;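 active means inhibition above the screen-wide mean plus 3 SD, computed separately per campaign, cut at about 16% in these data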;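 further: inhibitors lower the luminescence because luciferase stays unfolded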
SENP6 inh: inhibitors of human SENP6 protease; Q9GZR1; Recombinant SENP6 catalytic domain, aminoluciferin luminescence; inhibition, % at 10 µM; 1.8% of 330,000 active; AID 2599;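 active means inhibition above about 50% at the single tested dose, limit read from the data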
SENP7 inh: inhibitors of human SENP7 protease; inhibition, % at 5 µM; 1.5% of 330,000 active; recombinant SENP7, Z-RLRGG-aminoluciferin luminescence, 40 min; Q9BQF6; AID 434973;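 active means inhibition above about 50% at the single test dose, limit read from the data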
SENP8 confirm: human SENP8 inhibition, confirmed; inhibition, % at 12.5 µM; AID 488912; 40% of 6,200 active; Recombinant SENP8, Z-RLRGG-aminoluciferin luminescence, 60 min; shares compounds with SENP7 inh;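 active means mean inhibition across replicates above about 50%, limit read from the data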
SENP6 confirm: confirmation of human SENP6 protease inhibitors | shares compounds with SENP7 inh | recombinant SENP6, Z-RLRGG-aminoluciferin luminescence | inhibition, % at 12.5 µM | 58% of 6,200 active | AID 488915
SENP7 confirm: confirmation of human SENP7 protease inhibitors. 69% of 6,200 active. shares compounds with SENP7 inh. inhibition, % at 12.5 µM. recombinant SENP7, Z-RLRGG-aminoluciferin luminescence, 40 min
Casp3 select: caspase-3 inhibition (SENP selectivity assay) | shares compounds with SENP7 inh | purified caspase-3, Z-DEVD-aminoluciferin luminescence, 60 min | inhibition, % at 12.5 µM | 60% of 6,200 active | AID 488918;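 active means mean inhibition above about 50%, limit read from the data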
Target sequence (P42574 28-227 limits assumed): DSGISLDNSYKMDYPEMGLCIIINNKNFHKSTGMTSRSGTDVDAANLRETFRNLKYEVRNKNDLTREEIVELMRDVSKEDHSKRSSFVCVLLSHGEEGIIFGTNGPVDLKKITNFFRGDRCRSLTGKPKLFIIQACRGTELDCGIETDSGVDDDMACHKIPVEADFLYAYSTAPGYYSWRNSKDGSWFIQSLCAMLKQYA
SENP luc ctr: interferes with luciferase luminescence in SENP counter-screen | shares compounds with SENP7 inh | Pre-incubated SENP8/Z-RLRGG-aminoluciferin, luciferase luminescence interference | inhibition, % at 12.5 µM | 39% of 6,200 active | AID 488919;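 active means mean inhibition above about 50% when retested at one dose, limit read from the data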
A number is an active result.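 How the source made its calls, unless noted: active means mean inhibition above about 50% in the one-dose retest (limit read from the data); inactive means the rest.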

How did Cc1cccc(-c2cc3nc4c(c(NCc5ccco5)n3n2)CCCC4)c1 do in these assays?
SENP8 block-1: 81; SENP8 block-2: inactive; SENP1 inh: inactive; HSP90 refold inh: inactive; SENP6 inh: 88; SENP7 inh: inactive; SENP8 confirm: inactive; SENP6 confirm: inactive; SENP7 confirm: inactive; Casp3 select: inactive; SENP luc ctr: inactive

What do the screens show for `CN(C(=O)CSc1nnc(Cc2cccs2)n1C1CC1)C1CCS(=O)(=O)C1` (stereo not drawn)?
SENP8 block-1: inactive; SENP8 block-2: inactive; SENP1 inh: inactive; SENP6 inh: inactive; SENP7 inh: inactive

Results for CCCCC(=O)NC(c1ccc(N(CC)CC)cc1)c1ccc2cccnc2c1O (stereo not drawn) ?
SENP8 block-1: inactive; SENP8 block-2: inactive; SENP1 inh: inactive; HSP90 refold inh: inactive; SENP6 inh: inactive; SENP7 inh: inactive

Results for COC(=O)c1ccc(CC(=O)c2nc3ccccc3s2)cc1 ?
SENP8 block-1: 79; SENP8 block-2: inactive; SENP1 inh: inactive; HSP90 refold inh: inactive; SENP6 inh: 92; SENP7 inh: inactive; SENP8 confirm: inactive; SENP6 confirm: inactive; SENP7 confirm: inactive; Casp3 select: inactive; SENP luc ctr: inactive

How did O=C(O)c1ccc(Nc2nc(-c3ccccc3)cs2)cc1 do in these assays?
SENP8 block-1: inactive; SENP8 block-2: inactive; SENP1 inh: inactive; HSP90 refold inh: inactive; SENP6 inh: 84; SENP7 inh: 65; SENP8 confirm: 72; SENP6 confirm: 70; SENP7 confirm: 90; Casp3 select: 63; SENP luc ctr: 80

Results for C(=N\N=C\c1cccs1)/c1cccs1 ?
SENP8 block-1: inactive; SENP8 block-2: inactive; SENP1 inh: inactive; HSP90 refold inh: inactive; SENP6 inh: 57; SENP7 inh: 52; SENP8 confirm: inactive; SENP6 confirm: 61; SENP7 confirm: 87; Casp3 select: 62; SENP luc ctr: inactive

How did O=C(Nc1cccc(Cl)c1)N1CCc2ccccc2C1 do in these assays?
SENP8 block-1: inactive; SENP8 block-2: inactive; SENP1 inh: inactive; HSP90 refold inh: inactive; SENP6 inh: 51; SENP7 inh: inactive; SENP8 confirm: inactive; SENP6 confirm: inactive; SENP7 confirm: 78; Casp3 select: inactive; SENP luc ctr: inactive

What do the screens show for `CC(C)c1cccc(C(C)C)c1NC(=O)OC1CCCCC1`?
SENP8 block-2: inactive; SENP1 inh: inactive

Results for CCn1cc(C(=O)NC2CCCCCC2)c(=O)c2ccc(C)nc21 ?
SENP8 block-1: inactive; SENP8 block-2: inactive; SENP1 inh: inactive; HSP90 refold inh: inactive; SENP6 inh: inactive; SENP7 inh: inactive

What do the screens show for `O=C(NCCCN1CCCC1=O)C1CCC(CNS(=O)(=O)c2ccc(Cl)cc2)CC1` (stereo not drawn)?
SENP8 block-1: inactive; SENP8 block-2: inactive; SENP1 inh: inactive; HSP90 refold inh: inactive; SENP6 inh: inactive; SENP7 inh: inactive

How did Cc1ccc(C)c(NC(=O)Nc2ccc3c(c2)OCO3)c1 do in these assays?
SENP8 block-1: inactive; SENP8 block-2: inactive; SENP1 inh: inactive; HSP90 refold inh: inactive; SENP6 inh: inactive; SENP7 inh: inactive

How did CC(C)c1ccc(-c2nnn(CCC(=O)O)n2)cc1 do in these assays?
SENP8 block-1: 71; SENP8 block-2: inactive; SENP1 inh: inactive; HSP90 refold inh: inactive; SENP6 inh: 59; SENP7 inh: inactive; SENP8 confirm: inactive; SENP6 confirm: 68; SENP7 confirm: 84; Casp3 select: inactive; SENP luc ctr: inactive

How did CCOC(=O)c1ccc(NC(=O)/C=C/c2cccs2)cc1 do in these assays?
SENP8 block-1: 62; SENP8 block-2: inactive; SENP1 inh: inactive; HSP90 refold inh: inactive; SENP6 inh: 81; SENP7 inh: 79; SENP8 confirm: 53; SENP6 confirm: 53; SENP7 confirm: 84; Casp3 select: inactive; SENP luc ctr: inactive

Results for O=c1oc(-c2cccs2)nc2sc3c(c12)CCCCC3 ?
SENP8 block-1: inactive; SENP8 block-2: inactive; SENP1 inh: inactive; HSP90 refold inh: inactive; SENP6 inh: 55; SENP7 inh: inactive; SENP8 confirm: inactive; SENP6 confirm: inactive; SENP7 confirm: inactive; Casp3 select: inactive; SENP luc ctr: inactive

Results for Cn1c(=NC(=O)c2ccco2)sc2ccccc21 ?
SENP8 block-1: inactive; SENP8 block-2: inactive; SENP1 inh: inactive; HSP90 refold inh: inactive; SENP6 inh: 67; SENP7 inh: 52; SENP8 confirm: 54; SENP6 confirm: 56; SENP7 confirm: 84; Casp3 select: 79; SENP luc ctr: inactive

How did Nc1cc(=O)[nH]c(SCC(=O)NNC(=O)c2ccccc2)n1 do in these assays?
SENP8 block-1: inactive; SENP8 block-2: inactive; SENP1 inh: inactive; SENP6 inh: inactive; SENP7 inh: inactive

How did N/C(=N\OC(=O)CCCc1ccccc1)c1ccccn1 do in these assays?
SENP8 block-1: inactive; SENP8 block-2: inactive; SENP1 inh: inactive; HSP90 refold inh: inactive; SENP6 inh: 50; SENP7 inh: inactive; SENP8 confirm: inactive; SENP6 confirm: inactive; SENP7 confirm: 73; Casp3 select: 73; SENP luc ctr: 54

How did OCCCn1c(C(CO)Nc2nc(-c3ccc(Cl)cc3)cs2)nc2ccccc21 (stereo not drawn) do in these assays?
SENP8 block-1: inactive; SENP8 block-2: inactive; SENP1 inh: inactive; SENP6 inh: inactive; SENP7 inh: inactive

How did Cc1ccc(NC2=C(N3CCCCC3)C(=O)c3ccccc3C2=O)cc1 do in these assays?
SENP8 block-1: 52; SENP8 block-2: 82; SENP1 inh: inactive; HSP90 refold inh: inactive; SENP6 inh: 66; SENP7 inh: inactive; SENP8 confirm: inactive; SENP6 confirm: 90; SENP7 confirm: 74; Casp3 select: 95; SENP luc ctr: inactive

How did O=C(NCc1ccccc1)C(c1ccccc1F)n1c(=O)c(-c2ccco2)nc2ccccc21 (stereo not drawn) do in these assays?
SENP8 block-2: inactive; SENP1 inh: inactive

How did CCN(c1cccc(C)c1)S(=O)(=O)c1ccc(-n2cccn2)cc1 do in these assays?
SENP8 block-1: inactive; SENP8 block-2: inactive; SENP1 inh: inactive; HSP90 refold inh: inactive; SENP6 inh: inactive; SENP7 inh: inactive

Results for COc1ccc(Cn2c(-c3ccco3)nc3oc4cc(OC)ccc4c(=O)c3c2=O)cc1 ?
SENP8 block-1: inactive; SENP8 block-2: inactive; SENP1 inh: inactive; HSP90 refold inh: inactive; SENP6 inh: 50; SENP7 inh: inactive; SENP8 confirm: inactive; SENP6 confirm: inactive; SENP7 confirm: inactive; Casp3 select: inactive; SENP luc ctr: inactive
